Consider 36 molecules from the M2OR odorant receptor database.
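Further: active if original authors judged signal statistically different from baseline.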

For the assay, the target named is T1, OR1A1 (Homo sapiens) (UniProt Q9P1Q5).
T1 sequence (whole entry): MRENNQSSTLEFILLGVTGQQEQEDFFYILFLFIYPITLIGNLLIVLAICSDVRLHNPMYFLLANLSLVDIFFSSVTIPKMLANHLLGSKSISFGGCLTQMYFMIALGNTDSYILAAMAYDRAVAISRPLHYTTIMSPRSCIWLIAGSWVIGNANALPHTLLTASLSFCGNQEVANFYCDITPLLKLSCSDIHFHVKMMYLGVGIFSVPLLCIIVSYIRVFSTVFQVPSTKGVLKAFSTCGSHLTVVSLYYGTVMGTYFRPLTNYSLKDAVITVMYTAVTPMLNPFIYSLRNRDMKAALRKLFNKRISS
To be noted: stereoisomer not certain. The method in brief: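 Transient luciferase assays in mammalian cell lines were common, though methods varied by source. The values come from published papers and their supplementary material, with extra details from the original authors when needed. Responsive refers to a measured signal the original authors judged statistically different from baseline, and non-responsive (inactive) to the remainder.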
Consider `CCCCCc1ccccn1`, for which the “odorant receptor agonist call” value was “active”. For `CCCSSSCCC`, the “odorant receptor agonist call” value was “inactive”.

On to `CCCCCCCCCO`, for which the “odorant receptor agonist call” value was “inactive”. For the molecule `CCC=CCC=O`, the “odorant receptor agonist call” value was “inactive”. The same measure for `CC(=O)CCc1ccc(O)cc1`: “inactive”; for `CCCCC(=O)CC(C)=O`: “active”. `COC1=C(C)OC(C)C1=O` (stereo unspecified): the “odorant receptor agonist call” value is “inactive”. The same measure for `C=CC(=O)CC`: “inactive”; for `CC(C)=CCCC(C)=CCO`: “active”. The same measure for `CC(=O)CC(=O)CC(C)C`: “active”; for `CCCCCCCCC(=O)O`: “inactive”. The same measure for `CCCCCCCC(=O)OCC`: “inactive”; for `CCc1ccc(O)c(OC)c1`: “inactive”; for `CCCCCC=O`: “inactive”. As to `CCCCC1CCC(=O)O1` (stereo unspecified), the “odorant receptor agonist call” value was “inactive”.

`CCCCCO`: the “odorant receptor agonist call” value was “inactive”. The entry for `C=CC(=C)CCC=C(C)C` is “inactive”; for `CC(=O)C=CC1=C(C)CCCC1(C)C` it is “inactive”; for `CCC(=O)O` it is “inactive”. The entry for `CC(=O)Oc1ccccc1` is “inactive”. For the molecule `OCCc1ccccc1`, the “odorant receptor agonist call” value was “inactive”. The entry for `O=C([O-])CCCCC(=O)[O-].[H+].[H+]` is “inactive”. The same measure for `CC(C)=CCCC(C)=CCCC(C)=CCO`: “inactive”. The same measure for `CCOC(=O)Cc1cccc(Br)c1`: “active”. As to `COc1nccnc1C(C)C`, the “odorant receptor agonist call” value is “inactive”.

Consider `Cc1cnccn1`, for which the “odorant receptor agonist call” value is “inactive”. Take `CC(C)CCCCCCCCCCC=O`: the “odorant receptor agonist call” value was “inactive”. The entry for `CCCCCC1CCCC(=O)O1` (stereo unspecified) is “inactive”. `CCCCCCCC1CCCC(=O)O1` (stereo unspecified): the “odorant receptor agonist call” value was “inactive”. The same measure for `CC1(C)C2CC=C(C=O)C1C2` (stereo unspecified): “inactive”; for `CC(=O)C(C)C(C)=O`: “inactive”.

Turning to `CCc1ncc(C)nc1CC`, the “odorant receptor agonist call” value was “inactive”. Consider `CCCC1CCCC(=O)O1` (stereo unspecified), for which the “odorant receptor agonist call” value is “inactive”. The entry for `COCCC(C)(C)S` is “inactive”; for `CCCCOC=O` it is “inactive”; for `CC(=O)OCC=Cc1ccccc1` it is “inactive”.
